The source made the active and inactive calls. The calls are words filed in the database; no cut-off is given here.
Legend:
K562 [1] = test: Induction of apoptosis in human K562 cells assessed as late apoptotic cells at 10 uM after 3 days by Annexin-V staining-based assay (reference value: 5.96%); type: functional
K562 [2] = test: Induction of apoptosis in human K562 cells assessed as early apoptotic cells at 500 uM after 3 days by Annexin-V staining-based assay (reference value: 5.41%); type: functional
K562 [3] = test: Induction of apoptosis in human K562 cells assessed as dead cells at 1000 uM after 3 days by Annexin-V staining-based assay (reference value: 1.29%); type: functional
K562 [4] = test: Induction of apoptosis in human K562 cells assessed as apoptotic cells at 5 uM after 3 days by Annexin-V staining-based assay (reference value: 11.37%); type: functional
K562 [5] = test: Induction of apoptosis in human K562 cells assessed as apoptotic cells at 500 uM after 3 days by Annexin-V staining-based assay (reference value: 11.37%); type: functional
K562 [6] = test: Induction of apoptosis in human K562 cells assessed as late apoptotic cells at 500 uM after 3 days by Annexin-V staining-based assay (reference value: 5.96%); type: functional
Trichophyton tonsurans [7] = test: Antifungal activity against Trichophyton tonsurans Malmsten CBS 483.76 assessed as growth inhibition at 20 ug/ml measured on day 7 by sabouraud dextrose agar diffusion method relative to control; type: functional; conditions: Malmsten CBS 483.76, 168 h, read-out: GI
Method in brief: (§1)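 Dermatophyte strains kept on Sabouraud dextrose agar slants. Mycelium disks (10 mm) from a stationary-phase culture grown at 26 ± 1 °C on cellophane over SDA to log phase, then moved onto SDA containing compound added from DMSO stock at 45 °C (final DMSO 0.1%; DMSO-only controls). Colony diameter measured daily for 7 days. % inhibition = (dex − dex')/dex × 100. Three replicates per concentration; mean of three independent experiments.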

Nannizzia gypsea [8] = test: Antifungal activity against Nannizzia gypsea (Bodin) Guiart et Grigoraki CBS 286.63 assessed as growth inhibition at 20 ug/ml measured on day 7 by sabouraud dextrose agar diffusion method relative to control; type: functional; method in brief: as §1
K562 [9] = test: Induction of apoptosis in human K562 cells assessed as live cells at 5 uM after 3 days by Annexin-V staining-based assay (reference value: 87.33%); type: functional
[10] = Antifungal activity against Microsporum canis Bodin CBS 4727 assessed as growth inhibition at 100 ug/ml measured on day 7 by sabouraud dextrose agar diffusion method relative to control; type: functional; method in brief: as §1
Paraphyton cookei [11] = test: Antifungal activity against Nannizzia cajetani Ajello CBS 495.70 assessed as growth inhibition at 100 ug/ml measured on day 7 by sabouraud dextrose agar diffusion method relative to control; type: functional; conditions: Ajello CBS 495.70, 168 h, read-out: GI; method in brief: as §1
[12] = Antioxidant activity assessed as inhibition of AAPH-induced peroxyl radical generation by oxygen radical absorbance capacity assay relative to trolox; type: physicochemical
Method in brief: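 Run at 37 °C and pH 7.4 with fluorescein (85 nM) as the probe and AAPH as the peroxyl radical source. Compounds were dissolved fresh in PBS. Fluorescence read at ex 485/em 538 nm every 5 min for up to 30 min after AAPH addition. Net area under the decay curve (blank minus sample) was calibrated against Trolox at 10–50 μM and given as Trolox equivalents.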

K562 [13] = test: Induction of apoptosis in human K562 cells assessed as live cells at 10 uM after 3 days by Annexin-V staining-based assay (reference value: 87.33%); type: functional
K562 [14] = test: Induction of apoptosis in human K562 cells assessed as early apoptotic cells at 10 uM after 3 days by Annexin-V staining-based assay (reference value: 5.41%); type: functional
Epidermophyton floccosum [15] = test: Antifungal activity against Epidermophyton floccosum (Hartz) Langeron and Milochevitch CBS 358.93 assessed as growth inhibition at 100 ug/ml measured on day 7 by sabouraud dextrose agar diffusion method relative to control; type: functional; conditions: (Hartz) Langeron and Milochevitch CBS 358.93, 168 h, read-out: GI; method in brief: as §1
K562 [16] = test: Induction of apoptosis in human K562 cells assessed as apoptotic cells at 1000 uM after 3 days by Annexin-V staining-based assay (reference value: 11.37%); type: functional
Nannizzia gypsea [17] = test: Antifungal activity against Microsporum gypseum (Bodin) Guiart and Grigorakis IHME 3999 assessed as growth inhibition at 20 ug/ml measured on day 7 by sabouraud dextrose agar diffusion method relative to control; type: functional; method in brief: as §1
Nannizzia gypsea [18] = test: Antifungal activity against Microsporum gypseum (Bodin) Guiart and Grigorakis IHME 3999 assessed as growth inhibition at 100 ug/ml measured on day 7 by sabouraud dextrose agar diffusion method relative to control; type: functional; conditions: (Bodin) Guiart and Grigorakis IHME 3999, 168 h, read-out: GI; method in brief: as §1
K562 [19] = test: Induction of apoptosis in human K562 cells assessed as late apoptotic cells at 5 uM after 3 days by Annexin-V staining-based assay (reference value: 5.96%); type: functional
Epidermophyton floccosum [20] = test: Antifungal activity against Epidermophyton floccosum (Hartz) Langeron and Milochevitch CBS 358.93 assessed as growth inhibition at 20 ug/ml measured on day 7 by sabouraud dextrose agar diffusion method relative to control; type: functional; conditions: (Hartz) Langeron and Milochevitch CBS 358.93, 168 h, read-out: GI; method in brief: as §1
Nannizzia gypsea [21] = test: Antifungal activity against Nannizzia gypsea (Bodin) Guiart et Grigoraki CBS 286.63 assessed as growth inhibition at 100 ug/ml measured on day 7 by sabouraud dextrose agar diffusion method relative to control; type: functional; method in brief: as §1
[22] = system: Trichophyton mentagrophytes; test: Antifungal activity against Trichophyton mentagrophytes (Robin) Blanchard CBS 160.66 assessed as growth inhibition at 20 ug/ml measured on day 7 by sabouraud dextrose agar diffusion method relative to control; type: functional; conditions: (Robin) Blanchard CBS 160.66, 168 h, read-out: GI; method in brief: as §1
K562 [23] = test: Antiproliferative activity against human K562 cells assessed as cell number after 3 days by Coulter counter; conditions: K562, 72 h
Trichophyton violaceum = test: Antifungal activity against Trichophyton violaceum Malmsten CBS 459.61 assessed as growth inhibition at 20 ug/ml measured on day 7 by sabouraud dextrose agar diffusion method relative to control; type: functional; conditions: Malmsten CBS 459.61, 168 h, read-out: GI; method in brief: as §1
Paraphyton cookei [24] = test: Antifungal activity against Nannizzia cajetani Ajello CBS 495.70 assessed as growth inhibition at 20 ug/ml measured on day 7 by sabouraud dextrose agar diffusion method relative to control; type: functional; conditions: Ajello CBS 495.70, 168 h, read-out: GI; method in brief: as §1
[25] = system: Trichophyton mentagrophytes; test: Antifungal activity against Trichophyton mentagrophytes (Robin) Blanchard CBS 160.66 assessed as growth inhibition at 100 ug/ml measured on day 7 by sabouraud dextrose agar diffusion method relative to control; type: functional; conditions: (Robin) Blanchard CBS 160.66, 168 h, read-out: GI; method in brief: as §1
K562 [26] = test: Induction of apoptosis in human K562 cells assessed as late apoptotic cells at 1000 uM after 3 days by Annexin-V staining-based assay (reference value: 5.96%); type: functional
Trichophyton rubrum = test: Antifungal activity against Trichophyton rubrum (Castellani) Sabouraud IHME 4321 assessed as growth inhibition at 20 ug/ml measured on day 7 by sabouraud dextrose agar diffusion method relative to control; type: functional; conditions: (Castellani) Sabouraud IHME 4321, 168 h, read-out: GI; method in brief: as §1
Trichophyton tonsurans [27] = test: Antifungal activity against Trichophyton tonsurans Malmsten CBS 483.76 assessed as growth inhibition at 100 ug/ml measured on day 7 by sabouraud dextrose agar diffusion method relative to control; type: functional; conditions: Malmsten CBS 483.76, 168 h, read-out: GI; method in brief: as §1

C[C@@H]1O[C@@H](OC[C@H]2O[C@@H](Oc3c(-c4ccc(O)c(O)c4)oc4cc(O)cc(O)c4c3=O)[C@H](O)[C@@H](O)[C@@H]2O)[C@H](O)[C@H](O)[C@H]1O [RUTIN]
Activity (K562 [1]): inactive | Activity (K562 [2]): 9.15% | Activity (K562 [3]): 0.4% | Activity (K562 [4]): inactive | Activity (K562 [5]): 13.2% | Activity (K562 [6]): 4.05% | inhibition of growth at 20 µg/mL (Trichophyton tonsurans [7]): 0% | growth inhibition (GI) (Nannizzia gypsea [8]): inactive | Activity (K562 [9]): inactive | growth inhibition (GI) [10]: inactive | inhibition of growth at 100 µg/mL (Paraphyton cookei [11]): 12.3% | Activity [12]: 10708.06 µmol/g | Activity (K562 [13]): inactive | Activity (K562 [14]): inactive | inhibition of growth at 100 µg/mL (Epidermophyton floccosum [15]): 2.2% | Activity (K562 [16]): 14.75% | growth inhibition (GI) (Nannizzia gypsea [17]): inactive | inhibition of growth at 100 µg/mL (Nannizzia gypsea [18]): 4.1% | Activity (K562 [19]): inactive | inhibition of growth at 20 µg/mL (Epidermophyton floccosum [20]): 1.9% | growth inhibition (GI) (Nannizzia gypsea [21]): inactive | inhibition of growth at 20 µg/mL [22]: 0% | IC50 (K562 [23]): 897 µM | inhibition of growth at 20 µg/mL (Trichophyton violaceum): 2.1% | inhibition of growth at 20 µg/mL (Paraphyton cookei [24]): 3.3% | inhibition of growth at 100 µg/mL [25]: 3.3% | Activity (K562 [26]): 6.15% | inhibition of growth at 20 µg/mL (Trichophyton rubrum): 6.1% | inhibition of growth at 100 µg/mL (Trichophyton tonsurans [27]): 2.8%

— ChEMBL document CHEMBL3352456, “Design, synthesis and biological activity of a novel Rutin analogue with improved lipid soluble properties” (Bioorg Med Chem, 2015)
